Active and inactive are the calls of the source. The calls are words filed in the database; no cut-off is given here.
Assays:
Pancreatic alpha-amylase [1] = molecular target: T1, Pancreatic alpha-amylase (Homo sapiens, UniProt P04746); assay: Inhibition of human pancreatic alpha-amylase assessed as hydrolysis of G3F by Dixon plot analysis
T1 sequence (P04746 whole entry): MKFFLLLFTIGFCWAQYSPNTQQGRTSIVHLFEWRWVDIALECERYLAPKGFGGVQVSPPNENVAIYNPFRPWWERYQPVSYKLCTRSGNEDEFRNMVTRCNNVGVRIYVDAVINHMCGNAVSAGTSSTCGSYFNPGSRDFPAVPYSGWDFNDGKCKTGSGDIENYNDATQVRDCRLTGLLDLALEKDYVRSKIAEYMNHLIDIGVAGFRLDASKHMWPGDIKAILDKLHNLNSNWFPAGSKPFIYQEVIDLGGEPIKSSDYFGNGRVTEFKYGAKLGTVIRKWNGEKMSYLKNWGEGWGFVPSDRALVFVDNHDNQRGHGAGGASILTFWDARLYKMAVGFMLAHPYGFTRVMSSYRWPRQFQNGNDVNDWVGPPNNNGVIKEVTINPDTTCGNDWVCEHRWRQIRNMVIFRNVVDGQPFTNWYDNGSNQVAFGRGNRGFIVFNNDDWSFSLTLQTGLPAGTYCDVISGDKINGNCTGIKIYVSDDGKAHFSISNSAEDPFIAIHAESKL

Alpha-amylase 1A [2] = molecular target: T2, Alpha-amylase 1A (Homo sapiens, UniProt P0DUB6); assay: Non-competitive inhibition of human salivary alpha-amylase using GalG2CNP as substrate assessed as CNP liberation by Lineweaver-Burk plot analysis
T2 sequence (P0DUB6 whole entry): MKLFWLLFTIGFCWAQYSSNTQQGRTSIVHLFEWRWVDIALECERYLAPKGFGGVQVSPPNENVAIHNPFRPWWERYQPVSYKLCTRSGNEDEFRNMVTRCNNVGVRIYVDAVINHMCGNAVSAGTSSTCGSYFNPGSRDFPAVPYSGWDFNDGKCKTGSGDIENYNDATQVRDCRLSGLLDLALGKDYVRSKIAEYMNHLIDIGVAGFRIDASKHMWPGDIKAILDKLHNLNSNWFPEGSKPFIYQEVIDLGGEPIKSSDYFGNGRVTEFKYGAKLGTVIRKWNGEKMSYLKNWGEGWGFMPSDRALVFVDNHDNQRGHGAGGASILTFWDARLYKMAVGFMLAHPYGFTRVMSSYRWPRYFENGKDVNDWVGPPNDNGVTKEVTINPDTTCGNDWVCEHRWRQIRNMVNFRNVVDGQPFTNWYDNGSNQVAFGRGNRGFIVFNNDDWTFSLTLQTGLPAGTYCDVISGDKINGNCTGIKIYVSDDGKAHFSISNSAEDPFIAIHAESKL
Method in brief: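 Same HSA/GalG2CNP system: 2 nM enzyme, 0.75-4 mM substrate, 50 mM MES pH 6.0 with Ca(OAc)2, NaCl, NaN3, 37°C, CNP followed continuously at 400 nm, inhibitor added from DMSO. Inhibition type was assigned from Lineweaver-Burk plots.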

Alpha-amylase 1A [3] = molecular target: T2, Alpha-amylase 1A; assay: Inhibition of human salivary alpha-amylase using GalG2CNP as substrate assessed as CNP liberation by spectrophotometric analysis
Method in brief: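 Chromogenic kinetic assay with 2 nM HSA and 0.75-4 mM GalG2CNP in 50 mM MES pH 6.0 with 5 mM Ca(OAc)2, 51.5 mM NaCl, 152 mM NaN3, 37°C. Substrate and inhibitor (DMSO dilutions) were premixed and the reaction started by adding enzyme. CNP release was followed continuously at 400 nm. IC50 was taken from a four-parameter logistic fit of fractional activity versus inhibitor level, three repeats.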

[4] = molecular target: T3, Pancreatic alpha-amylase (Homo sapiens) (UniProt P04746); assay: Inhibition of human pancreatic alpha-amylase using CNPG3 as substrate by spectrophotometric analysis in presence of 40 mM G3F as donor compound and 25 mM 5FIdoF as acceptor compound relative to control
T3 sequence (whole entry): T1 sequence (P04746 whole entry)

[5] = Inhibition of Escherichia coli MurC ligase after 15 mins by Malachite green assay
Alpha-amylase 1A [6] = molecular target: T2, Alpha-amylase 1A; assay: Inhibition of human salivary alpha-amylase using GalG2CNP as substrate by UV-Vis spectrophotometric analysis; conditions: read-out: IC50
Pancreatic alpha-amylase [7] = molecular target: T1, Pancreatic alpha-amylase; assay: Competitive inhibition of human pancreatic alpha-amylase by double reciprocal plot analysis
[8] = molecular target: T4, Alpha-amylase 1A (Homo sapiens) (UniProt P0DUB6); assay: Inhibition of human salivary alpha-amylase using GalG2CNP as substrate at 200 uM by UV-Vis spectrophotometric analysis
T4 sequence (whole entry): T2 sequence (P0DUB6 whole entry)
Method in brief: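 Single-concentration test at 200 μM inhibitor against human salivary α-amylase (2 nM) with GalG2CNP substrate, 50 mM MES pH 6.0 containing 5 mM Ca(OAc)2, 51.5 mM NaCl, 152 mM NaN3, 37°C. Chloronitrophenol liberation monitored continuously at 400 nm by UV-Vis spectrophotometry.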

[9] = molecular target: T4, Alpha-amylase 1A (Homo sapiens); assay: Potency index, ratio of BAS 04880564 IC50 to compound IC50 for human salivary alpha-amylase
Pancreatic alpha-amylase [10] = molecular target: T1, Pancreatic alpha-amylase; assay: Inhibition of human pancreatic alpha-amylase expressed in Pichia pastoris using amylase as substrate preincubated with substrate for 10 mins followed by protein addition measured every 5 mins
Pancreatic alpha-amylase [11] = molecular target: T1, Pancreatic alpha-amylase; assay: Inhibition of human pancreatic alpha-amylase
Escherichia coli = assay: Inhibition of Escherichia coli MurC ligase assessed as residual activity at 100 uM after 15 mins by Malachite green assay
[12] = molecular target: T4, Alpha-amylase 1A (Homo sapiens); assay: Mixed type inhibition of human salivary alpha-amylase using GalG2CNP as substrate by Lineweaver-Burk plot analysis
Method in brief: (§1)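 Inhibition mode assigned from Lineweaver-Burk plots. Human salivary α-amylase (2 nM) started reactions containing GalG2CNP (0.75–4 mM) and inhibitor in DMSO, in 50 mM MES pH 6.0 with 5 mM Ca(OAc)2, 51.5 mM NaCl, 152 mM NaN3 at 37°C. Rates from continuous 400 nm absorbance of released CNP.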

Pancreatic alpha-amylase [13] = molecular target: T1, Pancreatic alpha-amylase; assay: Inhibition of human pancreatic alpha-amylase expressed in Pichia pastoris using amylase as substrate preincubated with substrate for 10 mins followed by protein addition measured every 5 mins by Dixon plot analysis
Alpha-amylase 1A [14] = molecular target: T2, Alpha-amylase 1A; assay: Inhibition of human salivary alpha-amylase using rice starch as substrate after 12 mins by microplate reader analysis
[15] = molecular target: T3, Pancreatic alpha-amylase (Homo sapiens); assay: Inhibition of human pancreatic alpha-amylase using CNPG3 as substrate at 50 mM by spectrophotometric analysis in presence of 20 mM MeG2F as donor compound and 50 mM 5FIdoF as acceptor compound relative to control
[16] = Inhibition of malt alpha-amylase; conditions: concentration not given here
Alpha-amylase 1A [17] = molecular target: T2, Alpha-amylase 1A; assay: Inhibition of human salivary alpha-amylase using GalG2CNP as substrate
[18] = molecular target: T4, Alpha-amylase 1A (Homo sapiens); assay: Competitive inhibition of human salivary alpha-amylase using GalG2CNP as substrate by Lineweaver-Burk plot analysis; method in brief: as §1

OC[C@H]1N/C(=N/O)[C@H](O)[C@@H](O)[C@@H]1O[C@H]1O[C@H](CO)[C@@H](O[C@H]2O[C@H](CO)[C@@H](O)[C@H](O)[C@H]2O)[C@H](O)[C@H]1O
Ki (Pancreatic alpha-amylase [1]): 1800 µM

O=C(OC[C@H]1O[C@@H](OC(=O)c2cc(O)c(O)c(O)c2)[C@H](OC(=O)c2cc(O)c(O)c(O)c2)[C@@H](OC(=O)c2cc(O)c(O)c(O)c2)[C@@H]1OC(=O)c1cc(O)c(O)c(O)c1)c1cc(O)c(O)c(O)c1 [PENTAGALLOYL GLUCOSE]
Ki (Alpha-amylase 1A [2]): 2.6 µM
IC50 (Alpha-amylase 1A [3]): 2.35 µM

OCC1OC(OC2C(O)C(O)C(F)OC2(F)CO)C(O)C(O)C1O (centres undefined)
inhibition [4]: 90%

O=C(O)c1cc(Nc2nc(-c3ccc(O)cc3O)cs2)ccc1O
IC50 [5]: 347 µM
IC50 (Alpha-amylase 1A [6]): 423 µM

C[C@@H]1O[C@@H](O[C@@H]2CO[C@@H](Oc3c(O)cc(C4=C(O[C@@H]5O[C@@H](C)[C@H](O)[C@@H](O)[C@H]5O[C@@H]5O[C@H](COC(=O)/C=C/c6ccc(O)cc6)[C@@H](O)[C@H](O)[C@H]5O[C@@H]5O[C@H](CO)[C@@H](O)[C@H](O)[C@H]5O)C(=O)c5c(O)cc(O)cc5C4)cc3O)[C@H](O)[C@H]2O)[C@H](O)[C@H](O)[C@H]1O
Ki (Pancreatic alpha-amylase [7]): 3.6 µM

CC1=NN(c2ccccc2)C(=O)/C1=C(/NNC(=O)c1ccccc1O)c1ccccc1
inhibition [8]: inactive

NS(=O)(=O)c1ccc(Nc2nc(-c3ccc(O)cc3O)cs2)cc1
Ratio IC50 [9]: 0.83
IC50 [5]: 531 µM
IC50 (Alpha-amylase 1A [6]): 165 µM

C[C@H]1O[C@H](O[C@H]2[C@H](O)[C@@H](O)[C@@H](O)O[C@@H]2CO)[C@H](O)[C@@H](O)[C@@H]1NC1=C[C@H](CO)[C@@H](O[C@H]2O[C@H](CO)[C@@H](O[C@H]3O[C@H](CO)[C@@H](O)[C@H](O)[C@H]3O)[C@H](O)[C@H]2O)[C@H](O)[C@H]1O
IC50 (Pancreatic alpha-amylase [10]): 2.59 µM

C[C@H]1O[C@H](O[C@H]2[C@H](O)[C@@H](O)[C@@H](OC[C@H]3O[C@@H](O)[C@H](O)[C@@H](O)[C@@H]3O)O[C@@H]2CO)[C@H](O)[C@@H](O)[C@@H]1N[C@H]1C=C(CO)[C@@H](O)[C@H](O)[C@H]1O
Ki (Pancreatic alpha-amylase [11]): 0.012 µM

CO[C@H]1[C@H](O)[C@@H](O)[C@@H](O[C@H]2[C@H](O)[C@@H](O)[C@@H](O[C@H]3[C@H](O)[C@@H](O)/C(=N\O)N[C@@H]3CO)O[C@@H]2CO)O[C@@H]1CO
Ki (Pancreatic alpha-amylase [1]): 25 µM

CC(=O)c1cccc(Nc2nc(-c3ccc(O)cc3O)cs2)c1
Ratio IC50 [9]: 1.38
Activity (Escherichia coli): 83%
inhibition [12]: Active
IC50 (Alpha-amylase 1A [6]): 100 µM

C[C@@H]1O[C@@H](O[C@@H]2CO[C@@H](Oc3c(O)cc(C4=C(O[C@@H]5O[C@@H](C)[C@H](O)[C@@H](O)[C@H]5O[C@@H]5O[C@H](COC(=O)/C=C/c6ccc(O)c(O)c6)[C@@H](O)[C@H](O)[C@H]5O[C@@H]5O[C@H](CO)[C@@H](O)[C@H](O)[C@H]5O)C(=O)c5c(O)cc(O)cc5C4)cc3O)[C@H](O)[C@H]2O)[C@H](O)[C@H](O)[C@H]1O
Ki (Pancreatic alpha-amylase [7]): 0.008 µM

C[C@H]1O[C@H](O[C@H]2[C@H](O)[C@@H](O)[C@@H](OC[C@H]3OC4(NC(=S)NC4=O)[C@H](O)[C@@H](O)[C@@H]3O)O[C@@H]2CO)[C@H](O)[C@@H](O)[C@@H]1N[C@H]1C=C(CO)[C@@H](O)[C@H](O)[C@H]1O (some centres undefined)
Ki (Alpha-amylase 1A [2]): 0.19 µM

C[C@H]1O[C@H](O[C@H]2[C@H](O)[C@@H](O)[C@@H](O[C@H]3[C@H](O)[C@@H](O)[C@@H](O[C@H]4[C@H](O)[C@@H](O)[C@@H](O[C@H]5[C@H](O)[C@@H](O)[C@@H](O)O[C@@H]5CO)O[C@@H]4CO)O[C@@H]3CO)O[C@@H]2CO)[C@H](O)[C@@H](O)[C@@H]1N[C@H]1C=C(CO)[C@@H](O[C@H]2O[C@H](CO)[C@@H](O[C@H]3O[C@H](C)[C@@H](N[C@H]4C=C(CO)[C@@H](O[C@H]5O[C@H](CO)[C@@H](O[C@H]6O[C@H](C)[C@@H](N[C@H]7C=C(CO)[C@@H](O)[C@H](O)[C@H]7O)[C@H](O)[C@H]6O)[C@H](O)[C@H]5O)[C@H](O)[C@H]4O)[C@H](O)[C@H]3O)[C@H](O)[C@H]2O)[C@H](O)[C@H]1O
Ki (Pancreatic alpha-amylase [13]): 0.0143 µM

O=C(O[C@@H]1Cc2c(O)cc(O)cc2O[C@@H]1c1cc(O)c(O)c(O)c1)c1cc(O)c(O)c(O)c1 [EPIGALOCATECHIN GALLATE]
IC50 (Alpha-amylase 1A [14]): 1400 µM

OC[C@H]1N/C(=N/O)[C@H](O)[C@@H](O)[C@@H]1O
Ki (Pancreatic alpha-amylase [1]): 18000 µM

OCC1OC(OC2C(CO)OC(OC3C(O)C(O)C(F)OC3(F)CO)C(O)C2O)C(O)C(O)C1O (centres undefined)
inhibition [15]: 95%

CC(=O)OCC(OC(C)=O)C1OC(O)=C(O)C1=O (centres undefined)
inhibition [16]: 99%

C[C@H]1O[C@H](O[C@H]2[C@H](O)[C@@H](O)[C@@H](O)O[C@@H]2CO)[C@H](O)[C@@H](O)[C@@H]1N[C@H]1C=C(CO)[C@@H](O)[C@H](O)[C@H]1O
Ki (Pancreatic alpha-amylase [11]): 0.075 µM

CC1OC(OC2C(CO)OC(O)C(O)C2O)C(O)C(O)C1NC1C=C(CO)C(OC2OC(CO)C(OC3OC(C)C(NC4C=C(CO)C(O)C(O)C4O)C(O)C3O)C(O)C2O)C(O)C1O (centres undefined)
Ki (Alpha-amylase 1A [17]): 0.7 µM

CC1OC(OC2C(CO)OC(OCC3OC(O)C(O)C(O)C3O)C(O)C2O)C(O)C(O)C1NC1C=C(CO)C(OC2OC(CO)C(OC3OC(CO)C(O)C(O)C3O)C(O)C2O)C(O)C1O (centres undefined)
Ki (Pancreatic alpha-amylase [11]): 0.012 µM

CN(C)c1ccc(Nc2nc(-c3ccc(O)cc3O)cs2)cc1
Ratio IC50 [9]: 1.38
Activity (Escherichia coli): 90%
Inhibition mode [18]: Active
IC50 (Alpha-amylase 1A [6]): 100 µM

COC1=C(O)C(=O)OC1C1COC(C)(C)O1 (centres undefined)
inhibition [16]: 0%

COc1cc(/C=C/C(=O)OC[C@H]2O[C@@H](O[C@H]3[C@H](OC4=C(c5cc(O)c(O[C@@H]6OC[C@@H](O[C@@H]7O[C@@H](C)[C@H](O)[C@@H](O)[C@H]7O)[C@H](O)[C@H]6O)c(O)c5)Cc5cc(O)cc(O)c5C4=O)O[C@@H](C)[C@H](O)[C@H]3O)[C@H](O[C@@H]3O[C@H](CO)[C@@H](O)[C@H](O)[C@H]3O)[C@@H](O)[C@@H]2O)ccc1O
Ki (Pancreatic alpha-amylase [7]): 6.1 µM

— ChEMBL document CHEMBL3616379, “From carbohydrates to drug-like fragments: Rational development of novel α-amylase inhibitors” (Bioorg Med Chem, 2015)
